{"source": "ChEMBL document CHEMBL1955813", "about": "“Synthesis of new troglitazone derivatives: anti-proliferative activity in breast cancer cell lines and preliminary toxicological study” (Eur J Med Chem, 2012)", "key": {"[1]": {"assay": "Cytotoxicity against human hepatocytes assessed as cell viability at 100 uM after 90 mins by MTT assay relative to control", "assay_type": "cell-based, Hepatocyte", "conditions": "read-out: Activity", "outline": "(§1)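 Cryopreserved primary human hepatocytes, 0.1 × 10⁶ cells/well in DMEM with gentamycin, insulin, 10 µM dexamethasone, 37 °C, 5% CO₂. Equilibrated 30 min with stirring at 900 rpm, then compound or DMSO (0.4%) added, 0.5–100 µM (7 levels), triplicate. After 90 min, MTT added for 30 min at 37 °C; formazan dissolved in DMSO, A595; viability as % of DMSO control.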"}, "MDA-MB-231": {"system": "MDA-MB-231", "assay": "Antiproliferative activity hormone-independent human MDA-MB-231 cells after 24 hrs by luminescent cell viability assay", "assay_type": "functional, cell-based", "conditions": "MDA-MB-231, 24 h", "outline": "(§2)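 Seeded at 8.10⁴ cells/well; after 24 h attachment, medium switched to 1% FCS with 2 mM L-glutamine and compounds added. MCF-7 grown in phenol red DMEM, MDA-MB-231 in L-15 (both 10% FCS, 37 °C). Exposure 24 h; controls 0.1% DMSO. Cells washed, trypsinized, quantified by CellTiter-Glo luminescence. Triplicate; IC50 = concentration halving viable cell number.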"}, "MCF7": {"system": "MCF7", "assay": "Antiproliferative activity hormone-dependent human MCF7 cells after 24 hrs by luminescent cell viability assay", "assay_type": "functional, cell-based", "conditions": "MCF7, 24 h", "outline": "as §2"}, "Hepatocyte": {"system": "Hepatocyte", "assay": "Cytotoxicity against human hepatocytes assessed as cell viability up to 50 uM after 90 mins by MTT assay", "assay_type": "cell-based", "conditions": "1.5 h", "outline": "as §1"}, "[2]": {"assay": "Ratio of drug level in liver to plasma in rat", "assay_type": "ADME, tissue-based", "conditions": "liver and plasma"}, "[3]": {"assay": "Cmax in human at 600 mg/day", "assay_type": "ADME, organism-based", "design": "dose 600 mg/day", "conditions": "plasma"}}, "data": [{"compound": "Cc1c(C)c2c(c(C)c1OC(=O)CCCCCCCNC(=O)CCCC[C@@H]1SC[C@@H]3NC(=O)N[C@@H]31)CCC(C)(COc1ccc(/C=C3\\SC(=O)NC3=O)cc1)O2", "note": "(stereo partly drawn)", "values": [{"measurement": "viability at 1.5 h, 100 µM", "setting": "[1]", "result": 61, "unit": "%"}, {"measurement": "IC50", "setting": "MDA-MB-231", "result": 3.7, "unit": "µM"}, {"measurement": "IC50", "setting": "MCF7", "result": 26, "unit": "µM"}]}, {"compound": "Cc1c(C)c2c(c(C)c1OC(=O)CCCC[C@@H]1SC[C@@H]3NC(=O)N[C@@H]31)CCC(C)(COc1ccc(/C=C3\\SC(=O)NC3=O)cc1)O2", "note": "(mixture of isomers)", "values": [{"measurement": "viability at 1.5 h, 100 µM", "setting": "[1]", "result": 66, "unit": "%"}, {"measurement": "IC50", "setting": "MDA-MB-231", "result": 3.5, "unit": "µM"}, {"measurement": "IC50", "setting": "MCF7", "result": 11.2, "unit": "µM"}]}, {"compound": "Cc1c(C)c2c(c(C)c1OC(=O)CCCC[C@@H]1SC[C@@H]3NC(=O)N[C@@H]31)CCC(C)(COc1ccc(CC3SC(=O)NC3=O)cc1)O2", "note": "(mixture of isomers)", "values": [{"measurement": "viability at 1.5 h, 100 µM", "setting": "[1]", "result": 50, "unit": "%"}, {"measurement": "IC50", "setting": "MDA-MB-231", "result": 6.5, "unit": "µM"}, {"measurement": "IC50", "setting": "MCF7", "result": 15.9, "unit": "µM"}]}, {"compound": "Cc1c(C)c2c(c(C)c1OC(=O)OC(C)(C)C)CCC(C)(COc1ccc(/C=C3\\SC(=O)NC3=O)cc1)O2", "note": "(racemic)", "values": [{"measurement": "viability at 1.5 h, 100 µM", "setting": "[1]", "result": 75, "unit": "%"}, {"measurement": "IC50", "setting": "MDA-MB-231", "result": 3.3, "unit": "µM"}, {"measurement": "IC50", "setting": "MCF7", "result": 7.7, "unit": "µM"}]}, {"compound": "Cc1cc(C)c2c(c1C)OC(C)(COc1ccc(/C=C3\\SC(=O)NC3=O)cc1)CC2", "note": "(racemic)", "values": [{"measurement": "Activity", "setting": "Hepatocyte", "result": "Non-toxic"}, {"measurement": "viability at 1.5 h, 100 µM", "setting": "[1]", "result": 84, "unit": "%"}, {"measurement": "IC50", "setting": "MDA-MB-231", "result": 10.8, "unit": "µM"}, {"measurement": "IC50", "setting": "MCF7", "result": 12.5, "unit": "µM"}]}, {"compound": "Cc1c(C)c2c(c(C)c1OC(=O)CCCCCCCNC(=O)OC(C)(C)C)CCC(C)(COc1ccc(/C=C3\\SC(=O)NC3=O)cc1)O2", "note": "(racemic)", "values": [{"measurement": "Activity", "setting": "Hepatocyte", "result": "Non-toxic"}, {"measurement": "viability at 1.5 h, 100 µM", "setting": "[1]", "result": 79, "unit": "%"}, {"measurement": "IC50", "setting": "MDA-MB-231", "result": 3.2, "unit": "µM"}, {"measurement": "IC50", "setting": "MCF7", "result": 13, "unit": "µM"}]}, {"compound": "Cc1c(C)c2c(c(C)c1OC(=O)CCCCCCCN)CCC(C)(COc1ccc(/C=C3\\SC(=O)NC3=O)cc1)O2", "note": "(racemic)", "values": [{"measurement": "viability at 1.5 h, 100 µM", "setting": "[1]", "result": 57, "unit": "%"}, {"measurement": "IC50", "setting": "MDA-MB-231", "result": 5, "unit": "µM"}, {"measurement": "IC50", "setting": "MCF7", "result": 3.2, "unit": "µM"}]}, {"compound": "CC(=O)NCCNC(=O)CCC(=O)Oc1c(C)c(C)c2c(c1C)CCC(C)(COc1ccc(/C=C3\\SC(=O)NC3=O)cc1)O2", "note": "(racemic)", "values": [{"measurement": "viability at 1.5 h, 100 µM", "setting": "[1]", "result": 75, "unit": "%"}, {"measurement": "IC50", "setting": "MDA-MB-231", "result": "> 25", "unit": "µM"}, {"measurement": "IC50", "setting": "MCF7", "result": "> 50", "unit": "µM"}]}, {"compound": "Cc1c(C)c2c(c(C)c1OC(=O)OC(C)(C)C)CCC(C)(COc1ccc(CC3SC(=O)NC3=O)cc1)O2", "note": "(racemic)", "values": [{"measurement": "viability at 1.5 h, 100 µM", "setting": "[1]", "result": 47, "unit": "%"}, {"measurement": "IC50", "setting": "MDA-MB-231", "result": 3.8, "unit": "µM"}, {"measurement": "IC50", "setting": "MCF7", "result": 11.2, "unit": "µM"}]}, {"compound": "Cc1cc(C)c2c(c1C)OC(C)(COc1ccc(CC3SC(=O)NC3=O)cc1)CC2", "note": "(racemic)", "values": [{"measurement": "viability at 1.5 h, 100 µM", "setting": "[1]", "result": 66, "unit": "%"}, {"measurement": "IC50", "setting": "MDA-MB-231", "result": 12.3, "unit": "µM"}, {"measurement": "IC50", "setting": "MCF7", "result": 20, "unit": "µM"}]}, {"compound": "Cc1c(C)c2c(c(C)c1OC(=O)CCC(=O)O)CCC(C)(COc1ccc(CC3SC(=O)NC3=O)cc1)O2", "note": "(racemic)", "values": [{"measurement": "viability at 1.5 h, 100 µM", "setting": "[1]", "result": 76, "unit": "%"}, {"measurement": "IC50", "setting": "MDA-MB-231", "result": "> 25", "unit": "µM"}, {"measurement": "IC50", "setting": "MCF7", "result": "> 50", "unit": "µM"}]}, {"compound": "Cc1c(C)c2c(c(C)c1O)CCC(C)(COc1ccc(/C=C3\\SC(=O)NC3=O)cc1)O2", "note": "(racemic)", "values": [{"measurement": "Activity", "setting": "Hepatocyte", "result": "Non-toxic"}, {"measurement": "viability at 1.5 h, 100 µM", "setting": "[1]", "result": 63, "unit": "%"}, {"measurement": "IC50", "setting": "MDA-MB-231", "result": 16.6, "unit": "µM"}, {"measurement": "IC50", "setting": "MCF7", "result": 29.7, "unit": "µM"}]}, {"compound": "Cc1c(C)c2c(c(C)c1OC(=O)CCC(=O)O)CCC(C)(COc1ccc(/C=C3\\SC(=O)NC3=O)cc1)O2", "note": "(racemic)", "values": [{"measurement": "viability at 1.5 h, 100 µM", "setting": "[1]", "result": 54, "unit": "%"}, {"measurement": "IC50", "setting": "MDA-MB-231", "result": "> 25", "unit": "µM"}, {"measurement": "IC50", "setting": "MCF7", "result": "> 50", "unit": "µM"}]}, {"compound": "Cc1c(C)c2c(c(C)c1O)CCC(C)(COc1ccc(CC3SC(=O)NC3=O)cc1)O2", "note": "(stereo not drawn) [TROGLITAZONE]", "values": [{"measurement": "Activity", "setting": "Hepatocyte", "result": "Non-toxic"}, {"measurement": "Kp", "setting": "[2]", "result": 10}, {"measurement": "Cmax", "setting": "[3]", "result": 6.3, "unit": "µM"}, {"measurement": "viability at 1.5 h, 100 µM", "setting": "[1]", "result": 52, "unit": "%"}, {"measurement": "IC50", "setting": "MDA-MB-231", "result": 15.7, "unit": "µM"}, {"measurement": "IC50", "setting": "MCF7", "result": 35.4, "unit": "µM"}]}]}
